Entries after “also recorded” stand apart in the source; their conditions may differ.
Tests used:
[1] = ABTS radical scavenging assay; assay type: biochemical; conditions: read-out: ABTS IC50; concentration to scavenge 50% of radicals, mean ± SD
Procedure, shortened: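 ABTS radical cation generated by reacting ABTS with potassium persulfate, then diluted to an absorbance of about 0.700 at 732 nm. Test compound at several concentrations was mixed with the ABTS⁺ solution and the fall in absorbance recorded. Percent scavenging was calculated against a solvent control, with ascorbic acid as reference antioxidant. Three independent experiments in triplicate, mean ± SD.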

[2] = tested on: PC-3 (human prostate cancer); experiment: SRB cytotoxicity assay, PC-3 cells; assay type: cell-based; conditions: for IC50: Homo sapiens, PC-3, 72 h, read-out: IC50 PC-3; for Selectivity index (SI) PC-3: IC50 in GES-1 / IC50 in PC-3
Procedure, shortened: (§1)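 Cells plated at 3 × 10³ per well and left 24 h to attach at 37 °C, 5% CO₂. Test compound at 0–100 µM from ethanol stocks (1% final ethanol) for 72 h. Fixation in TCA (10% final), staining with 0.1% SRB, dye solubilized in 10 mM Tris, A540. Viability relative to 1% ethanol vehicle. IC50 from a four-parameter logistic fit with 95% CI; triplicate, three independent runs, mean ± SD. SI = IC50 in GES-1 divided by IC50 in the cancer line.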

[3] = tested on: HT-29 (human colorectal adenocarcinoma); experiment: SRB cytotoxicity assay, HT-29 cells; assay type: cell-based; conditions: for IC50: Homo sapiens, HT-29, 72 h, read-out: IC50 HT-29; for Selectivity index (SI) HT-29: IC50 in GES-1 / IC50 in HT-29
Procedure, shortened: as §1

Hemolysis assay = assay type: cell-based, human; conditions: human, washed human red blood cells, Hemolysis (%), 30 min, 37 °C
Procedure, shortened: (§2)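 Donor blood was collected in EDTA. RBCs were pelleted at 500 × g for 10 min, washed three times in PBS and resuspended in PBS. Cells were exposed to test compound at 10–300 µg/mL for 30 min at 37 °C with gentle agitation, then spun at 1000 × g for 5 min; supernatant hemoglobin was read at 540 nm. Deionized water defined 100% and PBS 0% hemolysis. Triplicate, three independent repeats.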

human erythrocytes = experiment: Hemolysis assay; assay type: cell-based; conditions: for Hemolysis, result in words: 10–300 µg/mL; for Hemolysis (%): 30 min, 37 °C
Procedure, shortened: as §2

[4] = tested on: mitochondrial membrane permeability of cancer cell line; experiment: Mitochondrial membrane permeability by flow cytometry; assay type: cell-based, human; conditions: 48 h, Rhodamine 123, flow cytometry
[5] = tested on: AGS (human gastric adenocarcinoma); experiment: SRB cytotoxicity assay, AGS cells; assay type: cell-based; conditions: for IC50: Homo sapiens, AGS, 72 h, read-out: IC50 AGS; for Selectivity index (SI) AGS: IC50 in GES-1 / IC50 in AGS
Procedure, shortened: as §1

Compound | IC50 [1] [µM] | IC50 [2] [µM] | IC50 [3] [µM] | hemolysis at 30 min, 10 µg/mL (Hemolysis assay) [%] | hemolysis at 30 min, 25 µg/mL (Hemolysis assay) [%] | hemolysis at 30 min, 50 µg/mL (Hemolysis assay) [%] | hemolysis at 30 min, 100 µg/mL (Hemolysis assay) [%] | hemolysis at 30 min, 200 µg/mL (Hemolysis assay) [%] | hemolysis at 30 min, 300 µg/mL (Hemolysis assay) [%] | IC50 [5] [µM] | Selectivity index (SI) AGS [5] | also measured
O=C1O[C@H]([C@@H](O)CO)C(O)=C1O [AA, Ascorbic acid, reference compound] | 141 ± 3.5 | – | – | – | – | – | – | – | – | – | – | –
CC1(C)C2CC[C@]1(C)C(=O)/C2=C/c1ccco1 [Compound 3, (1S,3E)-3-[(furan-2-yl)methylidene]-1,7,7-trimethylbicyclo[2.2.1]heptan-2-one] | 953 ± 1.5 | > 100 | > 100 | 6.75 | 8.31 | 17.9 | 23.6 | 28.2 | 35.3 | 99.9 ± 0.2 | 1.85 | Hemolysis, result in words (human erythrocytes): concentration dependent increase in hemolysis; Effect on mitochondrial membrane potential [4]: loss of the mitochondrial membrane potential
CC1(C)C2CC[C@@]1(C)C(=O)/C2=C/c1ccco1 [Compound 4, (1R,3E)-3-[(furan-2-yl)methylidene]-1,7,7-trimethylbicyclo[2.2.1]heptan-2-one] | 1004 ± 2 | > 100 | > 100 | 15.7 | 18.2 | 20.1 | 31.8 | 41.5 | 49.7 | > 100 | – | Hemolysis, result in words (human erythrocytes): concentration dependent increase in hemolysis; also recorded: significant hemolysis
CC1(C)C2CC[C@]1(C)C(=O)/C2=C/c1cccs1 [Compound 5, (1S,3E)-1,7,7-trimethyl-3-[(thiophen-2-yl)methylidene]bicyclo[2.2.1]heptan-2-one] | 1301 ± 2.4 | 63.57 ± 0.6 | 87.5 ± 0.5 | 0 | 0 | 1.1 | 3.11 | 7.4 | 13.8 | 43.2 ± 0.3 | 4.2 | Selectivity index (SI) PC-3 [2]: 3.0; Selectivity index (SI) HT-29 [3]: 2.1; Effect on mitochondrial membrane potential [4]: loss of the mitochondrial membrane potential
O=c1[nH]cc(F)c(=O)[nH]1 [Compound 5-FU, 5-fluorouracil, reference compound] | – | 16.4 ± 0.6 | 2.9 ± 0.7 | – | – | – | – | – | – | 56.1 ± 0.5 | 2.5 | Selectivity index (SI) HT-29 [3]: 48.3
CC1(C)C2CC[C@@]1(C)C(=O)/C2=C/c1cccs1 [Compound 6, (1R,3E)-1,7,7-trimethyl-3-[(thiophen-2-yl)methylidene]bicyclo[2.2.1]heptan-2-one] | 1082 ± 1.7 | > 100 | > 100 | 6.36 | 7.07 | 16.8 | 21.6 | 26.7 | 29 | > 100 | – | Hemolysis, result in words (human erythrocytes): concentration dependent increase in hemolysis
CC1(C)C2CC[C@]1(C)C(=O)/C2=C/c1ccoc1 [Compound 7, (1S,3E)-3-[(furan-3-yl)methylidene]-1,7,7-trimethylbicyclo[2.2.1]heptan-2-one] | 1046 ± 3.3 | > 100 | > 100 | 0 | 0 | 0 | 1.81 | 3.12 | 5.97 | > 100 | – | –
CC1(C)C2CC[C@@]1(C)C(=O)/C2=C/c1ccoc1 [Compound 8, (1R,3E)-3-[(furan-3-yl)methylidene]-1,7,7-trimethylbicyclo[2.2.1]heptan-2-one] | 1344 ± 3.4 | > 100 | > 100 | 0 | 2.53 | 6.29 | 8.5 | 9.74 | 12.2 | > 100 | – | –
CC1(C)C2CC[C@]1(C)C(=O)/C2=C/c1cc2ccccc2o1 [Compound 9, (1S,3E)-3-[(1-benzofuran-2-yl)methylidene]-1,7,7-trimethylbicyclo[2.2.1]heptan-2-one] | 954.7 ± 2.7 | 97 ± 0.2 | 76.3 ± 0.2 | 2.01 | 3.31 | 6.36 | 8.05 | 12.9 | 13.4 | 31.8 ± 0.4 | 7.0 | Selectivity index (SI) PC-3 [2]: 2.3; Selectivity index (SI) HT-29 [3]: 3.0; Effect on mitochondrial membrane potential [4]: loss of the mitochondrial membrane potential
CC1(C)C2CC[C@@]1(C)C(=O)/C2=C/c1cc2ccccc2o1 [Compound 10, (1R,3E)-3-[(1-benzofuran-2-yl)methylidene]-1,7,7-trimethylbicyclo[2.2.1]heptan-2-one] | 1146 ± 3.7 | > 100 | > 100 | 0 | 0.38 | 3.12 | 5.84 | 6.16 | 8.05 | > 100 | – | –
CC1(C)C2CC[C@]1(C)C(=O)/C2=C/c1ccsc1 [Compound 11, (1S,3E)-1,7,7-trimethyl-3-[(thiophen-3-yl)methylidene]bicyclo[2.2.1]heptan-2-one] | 1396 ± 3.8 | – | – | 0 | 0.77 | 5.25 | 7.2 | 11.2 | 13.2 | – | – | –
CC1(C)C2CC[C@@]1(C)C(=O)/C2=C/c1ccsc1 [Compound 12, (1R,3E)-1,7,7-trimethyl-3-[(thiophen-3-yl)methylidene]bicyclo[2.2.1]heptan-2-one] | 1025 ± 3.5 | – | – | 5.9 | 6.81 | 7.92 | 9.41 | 10.2 | 12.5 | – | – | Hemolysis, result in words (human erythrocytes): concentration dependent increase in hemolysis
COc1cccc2c1C(=O)c1c(O)c3c(c(O)c1C2=O)C[C@@](O)(C(C)=O)C[C@@H]3O[C@H]1C[C@H](N)[C@H](O)[C@H](C)O1 [Daunorubicin, reference compound] | – | 10.4 ± 0.4 | 15.1 ± 0.5 | – | – | – | – | – | – | 13 ± 0.3 | 27.1 | Selectivity index (SI) PC-3 [2]: 33.9; Selectivity index (SI) HT-29 [3]: 23.3
Triton X-100 [Triton X-100 1%, reference compound] | – | – | – | – | – | – | – | – | – | – | – | Hemolysis (%) (human erythrocytes; 10 µg/mL): 100%; Hemolysis (%) (human erythrocytes; 25 µg/mL): 100%; Hemolysis (%) (human erythrocytes; 50 µg/mL): 100%; Hemolysis (%) (human erythrocytes; 100 µg/mL): 100%; Hemolysis (%) (human erythrocytes; 200 µg/mL): 100%; Hemolysis (%) (human erythrocytes; 300 µg/mL): 100%

Reference: PMC12705676 (Scientific Reports, 2025)
